Results on 2 molecules are retold here after ChEMBL document CHEMBL3085761, “Synthesis, anticonvulsant and anti-inflammatory studies of new 1,4-dihydropyridin-4-yl-phenoxyacetohydrazones” (Eur J Med Chem, 2013).

Holding throughout (assay type): functional
Test [1] concerns Rattus norvegicus. In words: Antiinflammatory activity in Wistar rat assessed as inhibition of carrageenan-induced paw edema at 20 mg/kg administered 30 mins prior to carrageenan-challenge measured after 1 hr by plethysmographic analysis relative to control. Summed up:
(§1)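 Male or female Wistar rats (100–150 g), five per group, fasted overnight; 20 mg/kg given by stomach tube in 5 mL water. 30 min later 0.05 mL 1% carrageenan s.c. into left hind paw plantar side; paw volume by mercury plethysmography at 0, 30, 60, 120, 180 min; percent inhibition versus control, one-way ANOVA with Dunnett's test.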
(In general: The carrageenan paw model is a standard test of acute inflammation.)

Test [2] deals with Rattus norvegicus. In words: Antiinflammatory activity in Wistar rat assessed as inhibition of carrageenan-induced paw edema at 20 mg/kg administered 30 mins prior to carrageenan-challenge measured after 30 mins by plethysmographic analysis relative to control. A digest of the protocol: as §1
Test [3] relates to Rattus norvegicus. In words: Antiinflammatory activity in Wistar rat assessed as inhibition of carrageenan-induced paw edema at 20 mg/kg administered 30 mins prior to carrageenan-challenge measured after 3 hrs by plethysmographic analysis relative to control. A digest of the protocol: as §1
Test [4] concerns Rattus norvegicus. In words: Antiinflammatory activity in Wistar rat assessed as inhibition of carrageenan-induced paw edema at 20 mg/kg administered 30 mins prior to carrageenan-challenge measured after 2 hrs by plethysmographic analysis relative to control. A digest of the protocol: as §1
The subject of test [5] is Mus musculus. In words: Anticonvulsant activity in ip dosed mouse assessed as protection against maximal electroshock-induced epileptic seizures after 4 hrs. The following applies: read-out: MED. Summed up: (§2)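 Mice (20–40 g), groups of six to ten; i.p. doses 30, 100 and 300 mg/kg; tested at 0.5 and 4 h. Stimulus 50 mA, 60 Hz, 0.2 s via corneal electrodes primed with anaesthetic electrolyte; abolition of hindlimb tonic extension scored as protection. Value is the minimal dose protecting at least 50% of animals.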

Test [6] relates to Mus musculus. In words: Anticonvulsant activity in ip dosed mouse assessed as protection against maximal electroshock-induced epileptic seizures after 0.5 hrs. The following applies: read-out: MED. A digest of the protocol: as §2

Take `O=C(O)Cc1ccccc1Nc1c(Cl)cccc1Cl` [DICLOFENAC SODIUM]: the inhibition in vivo at 20 mg/kg came out at 41% in the test on Rattus norvegicus [1], 16.7% in the test with Rattus norvegicus [2], 65.3% in the test with Rattus norvegicus [3] and 61.1% in the test on Rattus norvegicus [4].

With `O=C1NC(=O)C(c2ccccc2)(c2ccccc2)N1` [PHENYTOIN], the minimal effective dose in the test with Mus musculus [5] and in the test on Mus musculus [6] was 30 mg/kg each time.

Usually inhibition in vivo stands for the change of the read-out against control, counted positive when it falls.
